In ChEMBL document CHEMBL3525992, “Identification of 20(S)-protopanaxadiol metabolites in human liver microsomes and human hepatocytes” (Drug Metab Dispos, 2011):

Columns and labels:
[1] = test system: Hepatocyte; assay: Retention time of the compound in human hepatocytes treated with 20(S)-protopanaxadiol at 50 uM after 180 mins by liquid chromatography-electrospray ionization ion trap mass spectrometry; format: ADME, cell-based; details: 3 h
Outline: (§1)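 Human hepatocytes (2 million cells/ml) in Williams' E medium with substrate 50 µM, 0.5% (v/v) final MeOH, 37°C for 3 h. Negative controls were substrate at 0 h and no substrate at 3 h. Quenched with equal volume acetonitrile, in duplicate. Methanol was added, then centrifugation, dry-down and reconstitution. Analysed by C8 reversed-phase LC with formic acid/methanol–ammonium acetate gradient, ESI ion trap MSⁿ, m/z 100–800.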

[2] = test system: Liver microsome; assay: Drug level in mixed human liver microsomes treated with (20S,24S)-epoxydammarane-3,12,25-triol at 50 uM after 120 mins by liquid chromatography-electrospray ionization ion trap mass spectrometry in presence of UDPGA; format: ADME; details: 2 h
Outline: (§2)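 Pooled HLM protein 1.0 mg/ml in 50 mM Tris-HCl pH 7.4 with 10 mM MgCl₂, 2 mM UDPGA and 25 µg/mL alamethicin. Preincubated 3 min at 37°C, then started with substrate (50 µM). Run 120 min, stopped with equal volume ice-cold acetonitrile. 0 min incubations served as controls, in duplicate. Processed and analysed by LC/ESI ion trap MSⁿ.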

[3] = test system: Liver microsome; assay: Drug level in mixed human liver microsomes treated with (20S,24R)-epoxydammarane-3,12,25-triol at 50 uM after 120 mins by liquid chromatography-electrospray ionization ion trap mass spectrometry in presence of UDPGA; format: ADME; details: 2 h; outline: as §2
[4] = test system: Liver microsome; assay: Drug metabolism in mixed human liver microsomes assessed as glucuronide conjugate metabolite level at 50 uM after 120 mins by liquid chromatography-electrospray ionization ion trap mass spectrometry in presence of UDPGA; format: ADME; details: 2 h
Outline: (§3)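 Pooled human liver microsomes, 1.0 mg/ml protein, in 50 mM Tris-HCl pH 7.4 with 10 mM MgCl₂, 2 mM UDPGA and 25 µg/mL alamethicin. Preincubated 3 min at 37°C, started with substrate 50 µM (final MeOH 0.1%), run 120 min, stopped with ice-cold acetonitrile. Time-0 controls; duplicates. Analysed by LC/ESI ion-trap MSn.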

[5] = Drug excretion in Sprague-Dawley rat feces assessed as metabolite 2 ((20S,24S)-epoxydammarane-3,12,25-triol) level at 100 mg/kg/day, po qd for 11 days administered via gavage by liquid chromatography-electrospray ionization ion trap mass spectrometry; format: ADME, organism-based; parameters: route oral; details: in vivo, 264 h
Outline: (§4)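 Rats given PPD by gavage at 100 mg/kg/day once daily for 11 days, as a 10 mg/ml solution in 0.5% carboxymethyl cellulose sodium, 0.5% polysorbate-80 and 99% saline; 20 rats housed singly in metabolic cages. Feces collected over 0–288 h and frozen at -20°C; blank feces taken before dosing.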

[6] = Drug excretion in Sprague-Dawley rat feces assessed as metabolite 3 ((20S,24R)-epoxydammarane-3,12,25-triol) level at 100 mg/kg/day, po qd for 11 days administered via gavage by liquid chromatography-electrospray ionization ion trap mass spectrometry; format: ADME, organism-based; parameters: route oral; details: in vivo, 264 h; outline: as §4
[7] = Drug excretion in Sprague-Dawley rat feces assessed as metabolite 4 ((20S,24S)-epoxydammarane-12,25-diol-3-one) level at 100 mg/kg/day, po qd for 11 days administered via gavage by liquid chromatography-electrospray ionization ion trap mass spectrometry; format: ADME, organism-based; parameters: route oral; details: in vivo, 264 h; outline: as §4
[8] = Drug excretion in Sprague-Dawley rat feces assessed as metabolite 5 ((20S,24R)-epoxydammarane-12,25-diol-3-one) level at 100 mg/kg/day, po qd for 11 days administered via gavage by liquid chromatography-electrospray ionization ion trap mass spectrometry; format: ADME, organism-based; parameters: route oral; details: in vivo, 264 h; outline: as §4
[9] = Oral bioavailability in rat at 25 mg/kg; format: ADME, organism-based; details: in vivo
[10] = Oral bioavailability in dog at 8 mg/kg; format: ADME, organism-based, Canis lupus familiaris; details: in vivo
[11] = Retention time of the compound at 100 uM measured after 60 mins by liquid chromatography-electrospray ionization ion trap mass spectrometry in presence of 10 uM 3-chloroperoxybenzoic acid; format: physicochemical; details: 1 h
Outline: (§5)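 PPD 100 µM oxidised chemically with m-CPBA 10 µM in CH₂Cl₂, stirred at room temperature for 15 and 60 min. Mixture poured into Na₂CO₃-saturated ice water and extracted three times with ether before LC/MS analysis.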

[12] = Drug metabolism in human hepatocytes assessed as metabolite 6-2 ((3R,6S)-6-((3S,5R,8R,9R,10R,12R,14R,17S)-3,12-dihydroxy-4,4,8,10,14-pentamethylhexadecahydro-1H-cyclopenta[a]phenanthren-17-yl)-2-methylheptane-2,3,6-triol) formation at 50 uM after 180 mins by liquid chromatography-electrospray ionization ion trap mass spectrometry; format: ADME, cell-based, Hepatocyte; details: 3 h
[13] = Drug metabolism in human hepatocytes assessed as metabolite 7-1 ((2S,3S,4S,5R,6S)-6-(2-((2S,5S)-5-((3S,5R,8R,9R,10R,12R,14R,17S)-3,12-dihydroxy-4,4,8,10,14-pentamethylhexadecahydro-1H-cyclopenta[a]phenanthren-17-yl)-5-methyltetrahydrofuran-2-yl)propan-2-yloxy)-3,4,5-trihydroxytetrahydro-2H-pyran-2-carboxylic acid) formation at 50 uM after 180 mins by liquid chromatography-electrospray ionization ion trap mass spectrometry; format: ADME, cell-based, Hepatocyte; details: 3 h
[14] = Drug metabolism in human hepatocytes assessed as metabolite 7-2 ((2S,3S,4S,5R,6S)-6-(2-((2R,5S)-5-((3S,5R,8R,9R,10R,12R,14R,17S)-3,12-dihydroxy-4,4,8,10,14-pentamethylhexadecahydro-1H-cyclopenta[a]phenanthren-17-yl)-5-methyltetrahydrofuran-2-yl)propan-2-yloxy)-3,4,5-trihydroxytetrahydro-2H-pyran-2-carboxylic acid) formation at 50 uM after 180 mins by liquid chromatography-electrospray ionization ion trap mass spectrometry; format: ADME, cell-based, Hepatocyte; details: 3 h
[15] = test system: Liver microsome; assay: Drug metabolism in mixed human liver microsomes assessed as metabolite 6 ((24S,25)-epoxydammarane-3,12,20-triol formation at 50 uM after 60 mins by liquid chromatography-electrospray ionization ion trap mass spectrometry; format: ADME; details: 1 h
Outline: (§6)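 Pooled human liver microsomes, 1.0 mg/ml protein, with substrate 50 µM in 100 mM potassium phosphate pH 7.4 (final MeOH 0.1% v/v). Preincubated 3 min at 37°C, started with NADPH 2.0 mM, run 60 min, stopped with ice-cold acetonitrile. Controls lacked NADPH or substrate; duplicates. Metabolites profiled by LC/ESI ion-trap MSn.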

[16] = test system: Liver microsome; assay: Drug metabolism in mixed human liver microsomes assessed as metabolite 2 ((20S,24S)-epoxydammarane-3,12,25-triol) formation at 50 uM after 60 mins by liquid chromatography-electrospray ionization ion trap mass spectrometry; format: ADME; details: 1 h; outline: as §6
[17] = test system: Liver microsome; assay: Drug metabolism in mixed human liver microsomes assessed as metabolite 3 ((20S,24R)-epoxydammarane-3,12,25-triol) formation at 50 uM after 60 mins by liquid chromatography-electrospray ionization ion trap mass spectrometry; format: ADME; details: 1 h; outline: as §6
[18] = test system: Liver microsome; assay: Drug metabolism in mixed human liver microsomes assessed as metabolite 4 ((20S,24S)-epoxydammarane-12,25-diol-3-one) formation at 50 uM after 60 mins by liquid chromatography-electrospray ionization ion trap mass spectrometry; format: ADME; details: 1 h; outline: as §6
[19] = test system: Liver microsome; assay: Drug metabolism in mixed human liver microsomes assessed as metabolite 5 ((20S,24R)-epoxydammarane-12,25-diol-3-one) formation at 50 uM after 60 mins by liquid chromatography-electrospray ionization ion trap mass spectrometry; format: ADME; details: 1 h; outline: as §6
[20] = Drug metabolism in human hepatocytes assessed as metabolite 6 ((24S,25)-epoxydammarane-3,12,20-triol formation at 50 uM after 180 mins by liquid chromatography-electrospray ionization ion trap mass spectrometry; format: ADME, cell-based, Hepatocyte; details: 3 h
[21] = Drug metabolism in human hepatocytes assessed as metabolite 2 ((20S,24S)-epoxydammarane-3,12,25-triol) formation at 50 uM after 180 mins by liquid chromatography-electrospray ionization ion trap mass spectrometry; format: ADME, cell-based, Hepatocyte; details: 3 h
[22] = Drug metabolism in human hepatocytes assessed as metabolite 3 ((20S,24R)-epoxydammarane-3,12,25-triol) formation at 50 uM after 180 mins by liquid chromatography-electrospray ionization ion trap mass spectrometry; format: ADME, cell-based, Hepatocyte; details: 3 h
[23] = Drug metabolism in human hepatocytes assessed as metabolite 4 ((20S,24S)-epoxydammarane-12,25-diol-3-one) formation at 50 uM after 180 mins by liquid chromatography-electrospray ionization ion trap mass spectrometry; format: ADME, cell-based, Hepatocyte; details: 3 h
[24] = Drug metabolism in human hepatocytes assessed as metabolite 5 ((20S,24R)-epoxydammarane-12,25-diol-3-one) formation at 50 uM after 180 mins by liquid chromatography-electrospray ionization ion trap mass spectrometry; format: ADME, cell-based, Hepatocyte; details: 3 h
[25] = Drug metabolism in human hepatocytes assessed as metabolite 6-1 ((3S,6S)-6-((3S,5R,8R,9R,10R,12R,14R,17S)-3,12-dihydroxy-4,4,8,10,14-pentamethylhexadecahydro-1H-cyclopenta[a]phenanthren-17-yl)-2-methylheptane-2,3,6-triol) formation at 50 uM after 180 mins by liquid chromatography-electrospray ionization ion trap mass spectrometry; format: ADME, cell-based, Hepatocyte; details: 3 h
[26] = Drug excretion in Sprague-Dawley rat feces treated with 20(S)-protopanaxadiol at 100 mg/kg/day, po qd for 11 days administered via gavage by liquid chromatography-electrospray ionization ion trap mass spectrometry; format: ADME, organism-based; parameters: route oral; details: in vivo, 264 h
Outline: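 PPD given by gavage at 10 mg/ml in 0.5% carboxymethyl cellulose sodium, 0.5% polysorbate-80 and 99% saline; 20 rats, one per metabolic cage. Feces collected over 0–288 h (48 h after last dose), blanks taken before dosing, frozen at -20°C.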

[27] = Retention time of the compound treated with 20(S)-protopanaxadiol at 100 uM measured after 60 mins by liquid chromatography-electrospray ionization ion trap mass spectrometry in presence of 10 uM 3-chloroperoxybenzoic acid; format: physicochemical; details: 1 h; outline: as §5
[28] = test system: Hepatocyte; assay: Drug level in human hepatocytes treated with 20(S)-protopanaxadiol at 50 uM after 180 mins by liquid chromatography-electrospray ionization ion trap mass spectrometry; format: ADME, cell-based; details: 3 h; outline: as §1
[29] = test system: Liver microsome; assay: Drug metabolism in mixed human liver microsomes assessed as metabolite 7-1 ((2S,3S,4S,5R,6S)-6-(2-((2S,5S)-5-((3S,5R,8R,9R,10R,12R,14R,17S)-3,12-dihydroxy-4,4,8,10,14-pentamethylhexadecahydro-1H-cyclopenta[a]phenanthren-17-yl)-5-methyltetrahydrofuran-2-yl)propan-2-yloxy)-3,4,5-trihydroxytetrahydro-2H-pyran-2-carboxylic acid) formation at 50 uM after 120 mins by liquid chromatography-electrospray ionization ion trap mass spectrometry in presence of UDPGA; format: ADME; outline: as §3
[30] = test system: Liver microsome; assay: Retention time of the compound in mixed human liver microsomes treated with 20(S)-protopanaxadiol at 50 uM after 60 mins by liquid chromatography-electrospray ionization ion trap mass spectrometry; format: ADME; details: 1 h
Outline: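 Pooled HLM protein 1.0 mg/ml with substrate 50 µM in 100 mM potassium phosphate pH 7.4, 0.1% (v/v) final MeOH. Preincubated 3 min at 37°C, started with 2.0 mM NADPH, incubated 60 min. Stopped with equal volume ice-cold acetonitrile. Controls lacked NADPH or substrate, in duplicate. Analysed on C8 reversed-phase column, formic acid methanol/ammonium acetate gradient, ESI ion trap MSⁿ.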

In the case of `CC(C)(O)[C@H](O)CC[C@](C)(O)[C@H]1CC[C@]2(C)[C@@H]1[C@H](O)C[C@@H]1[C@@]3(C)CC[C@H](O)C(C)(C)[C@@H]3CC[C@]12C`, the Retention_time [1] is reported as 15.8 min.
For `CC(C)(O[C@@H]1O[C@H](C(=O)O)[C@@H](O)[C@H](O)[C@H]1O)[C@@H]1CC[C@@](C)([C@H]2CC[C@]3(C)[C@@H]2[C@H](O)C[C@@H]2[C@@]4(C)CC[C@H](O)C(C)(C)[C@@H]4CC[C@]23C)O1`, the Drug metabolism [2] was “metabolite_detected” and the Retention_time [1] was 16 min.
In the case of `CC(C)(O[C@@H]1O[C@H](C(=O)O)[C@@H](O)[C@H](O)[C@H]1O)[C@H]1CC[C@@](C)([C@H]2CC[C@]3(C)[C@@H]2[C@H](O)C[C@@H]2[C@@]4(C)CC[C@H](O)C(C)(C)[C@@H]4CC[C@]23C)O1`, the Drug metabolism [3] is reported as “metabolite_detected” and the Retention_time [1] is reported as 16.9 min.
With `CC(C)=CCC[C@](C)(O)[C@H]1CC[C@]2(C)[C@@H]1[C@H](O)C[C@@H]1[C@@]3(C)CC[C@H](O)C(C)(C)[C@@H]3CC[C@]12C` the Drug metabolism [4] was “metabolite_not_detected”, the Drug excretion [5] was “metabolite_detected” and the Drug excretion [6] was “metabolite_detected”. For the same molecule, the Drug excretion [7] was “metabolite_detected”, the Drug excretion [8] was “metabolite_detected” and the bioavailability [9] was 31%. For the same molecule, the bioavailability [10] was 9.6%, the Retention_time [11] was 22.3 min and the Drug metabolism [12] was “metabolite_detected”. For the same molecule, the Drug metabolism [13] was “metabolite_detected”, the Drug metabolism [14] was “metabolite_detected” and the Drug metabolism [15] was “metabolite_detected”. The Drug metabolism [16] was “metabolite_detected”, the Drug metabolism [17] was “metabolite_detected” and the Drug metabolism [18] was “metabolite_detected”. The Drug metabolism [19] was “metabolite_detected”, the Drug metabolism [20] was “metabolite_detected” and the Drug metabolism [21] was “metabolite_detected”. The Drug metabolism [22] was “metabolite_detected”, the Drug metabolism [23] was “metabolite_detected” and the Drug metabolism [24] was “metabolite_detected”. The Drug metabolism [25] was “metabolite_detected”.
For `CC(C)(O)[C@@H]1CC[C@@](C)([C@H]2CC[C@]3(C)[C@@H]2[C@H](O)C[C@@H]2[C@@]4(C)CC[C@H](O)C(C)(C)[C@@H]4CC[C@]23C)O1`, the Drug excretion [26] was “metabolite_detected”, the Retention_time [27] was 19.2 min and the Drug metabolism [28] was “metabolite_detected”. The Drug metabolism [29] was “metabolite_detected” and the Retention_time [30] was 19.2 min.
